Experimental findings from ChEMBL document CHEMBL3600378 (J Med Chem, 2015) are described below.

For data set [1], the species on record is Homo sapiens. Nature of the data set: Selectivity ratio of EC50 for human beta2-adrenergic receptor to EC50 for human beta3-adrenergic receptor.
The target of data set [2] is T1, Beta-3 adrenergic receptor (Homo sapiens, UniProt P13945). Briefly: Intrinsic activity at human beta3-adrenergic receptor expressed in CHO cells assessed as increase of cAMP level after 30 mins relative to isoproterenol. It counts as functional, cell-based. In outline:
(§1)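 Stably transfected CHO cells expressing human β1, β2 or β3 or marmoset β3 receptor were grown in Ham's F-12 with 10% FBS and geneticin, seeded at 2×10⁴ cells/well and grown about 20 h. Cells spent 15 min serum-free, then 30 min with compound in medium containing HEPES and isobutylmethylxanthine. Lysate cAMP was measured by kit. […] EC50 is the half-maximal concentration for each compound.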
In general terms: Cyclic AMP is a second messenger, typically raised through Gs and lowered through Gi signalling.
Target sequence in this assay (P13945 whole entry, looked up): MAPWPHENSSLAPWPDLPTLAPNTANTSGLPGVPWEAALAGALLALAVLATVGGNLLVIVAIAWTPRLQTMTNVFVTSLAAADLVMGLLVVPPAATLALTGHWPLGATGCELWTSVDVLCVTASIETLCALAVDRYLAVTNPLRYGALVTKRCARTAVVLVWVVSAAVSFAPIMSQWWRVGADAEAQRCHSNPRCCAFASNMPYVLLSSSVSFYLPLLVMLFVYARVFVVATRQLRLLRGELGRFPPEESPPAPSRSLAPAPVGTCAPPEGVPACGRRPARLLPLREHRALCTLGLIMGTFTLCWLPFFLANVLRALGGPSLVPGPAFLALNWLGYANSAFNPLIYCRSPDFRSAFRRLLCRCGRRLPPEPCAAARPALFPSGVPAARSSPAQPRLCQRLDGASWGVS

For data set [3], the system named is Rattus norvegicus. Briefly: Cardiotoxicity in anesthetized Sprague-Dawley rat assessed as decrease in heart rate at 3 mg/kg, iv measured for 30 mins relative to control. It counts as toxicity, organism-based. The arrangement: scale not given: the % may be the effect or the level left. Conditions: in vivo, 0.5 h. In outline: (§2)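 Male Sprague-Dawley rats (200-300 g) were anesthetized with sodium pentobarbital (50 mg/kg i.p. plus 25 mg/kg s.c.). The compound was injected via the cannulated left femoral vein once BP and HR were stable, and HR and MBP were recorded for 30 min. Results are the maximum % increase or decrease from baseline, as mean ± SEM. Where given, silodosin (0.01 mg/kg iv) preceded the compound.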

Data set [4] deals with T1, Beta-3 adrenergic receptor. Briefly: Agonist activity at human recombinant beta3-adrenergic receptor expressed in CHO cells assessed as increase of cAMP level after 30 mins. It is filed as functional, cell-based.
Target sequence in this assay (P13945 whole entry): as the sequence (P13945 whole entry, looked up) above
Data set [5] addresses T2, Alpha-2B adrenergic receptor (Homo sapiens, UniProt P18089).
T2 sequence (P18089 whole entry): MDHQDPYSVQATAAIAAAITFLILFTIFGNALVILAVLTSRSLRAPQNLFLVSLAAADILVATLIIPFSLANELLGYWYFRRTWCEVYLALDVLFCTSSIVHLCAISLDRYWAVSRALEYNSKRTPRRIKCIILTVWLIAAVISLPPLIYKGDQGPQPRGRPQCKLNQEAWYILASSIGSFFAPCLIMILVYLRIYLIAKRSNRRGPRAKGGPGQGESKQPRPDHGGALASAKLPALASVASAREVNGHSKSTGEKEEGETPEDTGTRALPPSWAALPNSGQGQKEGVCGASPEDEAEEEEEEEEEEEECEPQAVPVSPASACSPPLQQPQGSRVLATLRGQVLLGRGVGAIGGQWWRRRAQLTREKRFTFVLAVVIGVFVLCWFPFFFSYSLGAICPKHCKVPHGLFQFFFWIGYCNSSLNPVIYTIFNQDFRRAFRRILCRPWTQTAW
Nature of the data set: Agonist activity at human alpha2B-adrenergic receptor.

The subject of data set [6] is Rattus norvegicus. Nature of the data set: Cardiotoxicity in anesthetized Sprague-Dawley rat assessed as decrease in mean blood pressure at 3 mg/kg, iv measured for 30 mins relative to control. The arrangement: scale not given: the % may be the effect or the level left. It is filed as toxicity, organism-based. The conditions noted are these: in vivo, 0.5 h. In outline:
as §2

For data set [7], the system named is Rattus norvegicus. Briefly: Cardiotoxicity in anesthetized Sprague-Dawley rat assessed as increase in mean blood pressure at 3 mg/kg, iv measured for 30 mins relative to control. The conditions noted are these: in vivo, 0.5 h. It is filed as toxicity, organism-based. The method, boiled down: as §2
In data set [8] the target is Beta-2 adrenergic receptor (Homo sapiens, UniProt P07550). Briefly: Agonist activity at human beta2-adrenergic receptor expressed in CHO cells assessed as increase of cAMP level after 30 mins. It counts as functional, cell-based. The method, boiled down:
as §1

Data set [9] concerns the target T3, Alpha-1B adrenergic receptor (Homo sapiens, UniProt P35368).
T3 sequence (P35368 whole entry): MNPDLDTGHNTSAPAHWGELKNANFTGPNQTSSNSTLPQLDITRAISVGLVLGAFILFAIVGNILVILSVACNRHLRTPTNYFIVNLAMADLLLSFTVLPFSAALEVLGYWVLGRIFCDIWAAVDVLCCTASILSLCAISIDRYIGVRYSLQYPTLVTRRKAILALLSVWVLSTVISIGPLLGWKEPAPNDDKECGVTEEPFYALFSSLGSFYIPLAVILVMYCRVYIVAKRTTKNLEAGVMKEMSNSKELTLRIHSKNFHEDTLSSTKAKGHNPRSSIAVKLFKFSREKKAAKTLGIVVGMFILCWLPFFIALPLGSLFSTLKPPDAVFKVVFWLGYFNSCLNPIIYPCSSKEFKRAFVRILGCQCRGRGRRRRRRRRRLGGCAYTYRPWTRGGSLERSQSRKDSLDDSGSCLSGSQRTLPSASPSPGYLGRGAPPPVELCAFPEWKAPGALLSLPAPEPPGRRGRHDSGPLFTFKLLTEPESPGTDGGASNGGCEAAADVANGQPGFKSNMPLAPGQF
Briefly: Agonist activity at human alpha1B-adrenergic receptor.

Chain of Beta-2 adrenergic receptor (P07550 whole entry): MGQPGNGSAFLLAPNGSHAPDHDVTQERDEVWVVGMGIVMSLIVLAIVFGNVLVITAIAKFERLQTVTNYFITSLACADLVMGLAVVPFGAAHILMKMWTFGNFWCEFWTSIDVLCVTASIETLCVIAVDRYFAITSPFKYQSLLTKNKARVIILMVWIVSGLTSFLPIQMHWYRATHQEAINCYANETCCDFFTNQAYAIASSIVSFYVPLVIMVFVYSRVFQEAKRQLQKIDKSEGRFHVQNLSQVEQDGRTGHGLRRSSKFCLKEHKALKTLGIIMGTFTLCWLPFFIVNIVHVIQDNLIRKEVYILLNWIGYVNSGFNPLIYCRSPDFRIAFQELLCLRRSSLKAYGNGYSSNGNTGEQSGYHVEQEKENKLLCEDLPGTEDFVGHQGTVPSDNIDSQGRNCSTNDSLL

As a reminder, the EC50 is the concentration giving half of the maximal effect. Turning to `Cc1n[nH]c2cc(OCCNC[C@H](O)c3cccc(NS(C)(=O)=O)c3)ccc12`, the Ratio EC50 in [1] was > 476. Also, the Intrinsic activity in data set [2] is 82%. The values for the Activity in [3], in [6] and in [7] were 8.8%, 8.5% and 24.2%, respectively. Further, the concentration for a half-maximal effect (EC50) was 0.021 µM in data set [4], > 10 µM in [5], > 10 µM in data set [8] and > 10 µM in [9].
